Assay results: ChEMBL document CHEMBL4364240, “Tetracyclines as Inhibitors of Pre-microRNA Maturation: A Disconnection between RNA Binding and Inhibition” (ACS Med Chem Lett, 2019)
The source made the active and inactive calls. The calls are words filed in the database; no cut-off is given here.

Experiments:
microRNA 21 [1] = experiment: Inhibition of Dicer mediated biotinylated pre-miRNA-21 (unknown origin) maturation preincubated for 15 mins followed by pre-miRNA-21 addition and measured after 5 hrs by cat-ELCCA; type: nucleic-acid assay
Procedure, shortened: (§1)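 Dose-response cat-ELCCA in which Dicer is in excess over the biotinylated pre-miRNA substrate to ensure adequate signal-to-background. IC50 values are derived from the inhibition curves and reported as 95% confidence intervals.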

[2] = Inhibition of biotinylated pre-let-7d microRNA (unknown origin) maturation preincubated for 15 mins followed by Pre-let-7d addition and measured after 5 hrs by cat-ELCCA; procedure, shortened: as §1
microRNA 21 [3] = experiment: Binding affinity to biotinylated pre-miRNA-21 (unknown origin) by SPR analysis; type: nucleic-acid assay
microRNA 21 [4] = experiment: Inhibition of Dicer mediated 5'-biotinylated PEG linked pre-miRNA-21 (unknown origin) maturation; type: nucleic-acid assay
microRNA 21 [5] = experiment: Inhibition of Dicer mediated biotinylated pre-miRNA-21 (unknown origin) maturation at 1 mM measured after 15 mins by cat-ELCCA relative to control; type: nucleic-acid assay
Procedure, shortened: (§2)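 Single-point cat-ELCCA screen at 1.0 mM compound. Recombinant Dicer is used in excess over the pre-miRNA substrate to give enough signal-to-background. The read-out is percent inhibition of processing.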

[6] = Inhibition of biotinylated pre-let-7d (unknown origin) maturation at 1 mM preincubated for 15 mins followed by Pre-let-7d addition and measured after 5 hrs by cat-ELCCA; procedure, shortened: as §2
[7] = Binding affinity to biotinylated pre-let-7d microRNA (unknown origin) by SPR analysis
microRNA 21 [8] = experiment: […] miR-21 RNA in human HeLA cells transfected with pmirGLO empty vector incubated for 48 hrs by Dual-Glo luciferase assay; type: cell-based
microRNA 21 [9] = experiment: […] miR-21 RNA in human HeLA cells transfected with pmir21 vector incubated for 48 hrs by Dual-Glo luciferase assay; type: cell-based
Escherichia coli = experiment: Inhibition of Escherichia coli RNase 3 dsRBD assessed as inhibition of pre-miRNA-21 maturation incubated for 0.5 to 1 hr
microRNA 21 [10] = experiment: Inhibition of Dicer mediated biotinylated pre-miRNA-21 (unknown origin) maturation in presence of 1;1 ratio of CaCl2 and MgCl2 preincubated for 15 mins followed by pre-miRNA-21 addition and measured after 5 hrs by cat-ELCCA; type: nucleic-acid assay
microRNA 21 [11] = experiment: Inhibition of Dicer mediated biotinylated pre-miRNA-21 (unknown origin) maturation in presence of 1 to 3 mM MgCl2 preincubated for 15 mins followed by pre-miRNA-21 addition and measured after 5 hrs by cat-ELCCA; type: nucleic-acid assay

IC50 (microRNA 21 [1]) | inhibition (microRNA 21 [5]) | IC50 ([2]; read-out: IC50) | SMILES | other results
692 µM | – | – | O=c1nc(/C=C/c2ccc(O)c(O)c2)oc2ccccc12 | IC50 [2]: Not Active
148 µM | – | – | COc1ccc(-c2cc(-c3cc(OC)ccc3O)[nH]n2)cc1 | IC50 [2]: Not Active
229 µM | – | – | Nc1ccc(-c2nc3cc(-c4nc5ccccc5o4)ccc3[nH]2)cc1 | IC50 [2]: Not Active
15 µM | – | – | CN1c2ccccc2C(C)(C)C12C=Cc1cc(O)ccc1O2 (centres undefined) | IC50 [2]: Not Active
– | – | – | CN1CCN(c2ccc3nc(-c4ccc5nc(-c6ccc(O)cc6)[nH]c5c4)[nH]c3c2)CC1 | Kd (microRNA 21 [3]; read-out: Kd): 0.1 to 0.7 µM
398 µM | – | – | Oc1ccc(-c2csc(Cc3c[nH]c4ccccc34)n2)cc1O | IC50 [2]: Not Active
645 µM | – | – | O=c1oc2c(-c3cccc(Cl)c3)cc(O)cc2s1 | IC50 [2]: Not Active
– | – | – | CC(=O)Oc1cccc2c1C(=O)C1=C(O)[C@]3(OC(C)=O)C(=O)C(C(N)=O)=C(O)[C@@H](N(C)C)[C@@H]3[C@@H](OC(C)=O)[C@@H]1[C@]2(C)OC(C)=O | inhibition (microRNA 21 [4]): Active
– | 40 to 100% | – | CN(C)[C@@H]1C(O)=C(C(N)=O)C(=O)[C@@]2(O)C(O)=C3C(=O)c4c(O)ccc(Cl)c4[C@@H](O)[C@H]3C[C@@H]12 | –
– | 40 to 100% | – | CN(C)[C@H]1C(O)=C(C(N)=O)C(=O)[C@@]2(O)C(O)=C3C(=O)c4c(O)cccc4[C@@](C)(O)[C@H]3C[C@@H]12 | –
– | 40 to 100% | – | CN(C)c1cc(NC(=O)CNC(C)(C)C)c(O)c2c1C[C@H]1C[C@H]3[C@H](N(C)C)C(O)=C(C(N)=O)C(=O)[C@@]3(O)C(O)=C1C2=O | –
155 to 274 µM | 40 to 100% | 237 to 307 µM | CN(C)[C@@H]1C(O)=C(C(N)=O)C(=O)[C@@]2(O)C(O)=C3C(=O)c4c(O)ccc(Cl)c4[C@@](C)(O)[C@H]3C[C@@H]12 [CHLORTETRACYCLINE] | –
433 to 1410 µM | 40 to 100% | 433 to 1300 µM | C[C@H]1c2cccc(O)c2C(=O)C2=C(O)[C@]3(O)C(=O)C(C(N)=O)=C(O)[C@@H](N(C)C)[C@@H]3[C@@H](O)[C@@H]21 [DOXYCYCLINE] | –
– | inactive | – | NC[C@@H]1O[C@H](O[C@H]2[C@@H](O)[C@H](O[C@@H]3[C@@H](O)[C@H](N)C[C@H](N)[C@H]3O[C@H]3O[C@H](CN)[C@@H](O)[C@H](O)[C@H]3N)O[C@@H]2CO)[C@H](N)[C@@H](O)[C@@H]1O [FRAMYCETIN] | Kd (microRNA 21 [3]; read-out: Kd): 0.1 to 0.7 µM; inhibition [6]: inactive
358 to 469 µM | – | 383 to 775 µM | NC(=O)C1=C(O)C[C@@H]2C[C@@H]3Cc4cccc(O)c4C(=O)C3=C(O)[C@]2(O)C1=O [INCYCLINIDE] | inhibition (microRNA 21 [1]): Dose-dependent effect; Kd (microRNA 21 [3]): Not Active; Kd [7]: Not Active; inhibition [2]: Dose-dependent effect
– | inactive | – | NC[C@H]1O[C@H](O[C@H]2[C@H](O)[C@@H](O[C@H]3O[C@H](CO)[C@@H](O)[C@H](N)[C@H]3O)[C@H](N)C[C@@H]2N)[C@H](O)[C@@H](O)[C@@H]1O [KANAMYCIN] | Kd (microRNA 21 [3]; read-out: Kd): 0.1 to 0.7 µM; inhibition [6]: inactive
62 to 196 µM | 40 to 100% | 80 to 240 µM | C=C1c2c(Cl)ccc(O)c2C(=O)C2=C(O)[C@]3(O)C(=O)C(C(N)=O)=C(O)[C@@H](N(C)C)[C@@H]3[C@@H](O)[C@H]12 [MECLOCYCLINE] | Kd (microRNA 21 [3]; read-out: Kd): 2.1 µM; Kd ([7]; read-out: Kd): 5.8 µM; Activity (microRNA 21 [8]): inactive; Activity (microRNA 21 [9]): inactive
56 to 437 µM | 40 to 100% | 97 to 749 µM | C=C1c2cccc(O)c2C(=O)C2=C(O)[C@]3(O)C(=O)C(C(N)=O)=C(O)[C@@H](N(C)C)[C@@H]3[C@@H](O)[C@H]12 [METHACYCLINE] | inhibition (Escherichia coli): Active; Kd (microRNA 21 [3]; read-out: Kd): 9.9 µM; inhibition (microRNA 21 [10]): Active; Kd ([7]; read-out: Kd): 17 µM; Activity (microRNA 21 [8]): inactive; Activity (microRNA 21 [9]): inactive; inhibition (microRNA 21 [11]): Active
305 to 539 µM | 40 to 100% | 437 to 744 µM | CN(C)c1ccc(O)c2c1C[C@H]1C[C@H]3[C@H](N(C)C)C(O)=C(C(N)=O)C(=O)[C@@]3(O)C(O)=C1C2=O [MINOCYCLINE] | –
200 to 918 µM | 40 to 100% | 431 to 1020 µM | CN(C)[C@@H]1C(O)=C(C(N)=O)C(=O)[C@@]2(O)C(O)=C3C(=O)c4c(O)cccc4[C@@](C)(O)[C@H]3[C@H](O)[C@@H]12 [OXYTETRACYCLINE] | –
– | inactive | – | CN[C@@H]1[C@H](O[C@H]2[C@H](O[C@H]3[C@H](O)[C@@H](O)[C@H](N=C(N)N)[C@@H](O)[C@@H]3N=C(N)N)O[C@@H](C)[C@]2(O)C=O)O[C@@H](CO)[C@H](O)[C@H]1O [STREPTOMYCIN] | Kd (microRNA 21 [3]; read-out: Kd): 0.1 to 0.7 µM; inhibition [6]: inactive
434 to 1000 µM | 40 to 100% | 421 to 865 µM | CN(C)[C@@H]1C(O)=C(C(N)=O)C(=O)[C@@]2(O)C(O)=C3C(=O)c4c(O)cccc4[C@@](C)(O)[C@H]3C[C@@H]12 [TETRACYCLINE] | Activity (microRNA 21 [8]): inactive; Activity (microRNA 21 [9]): inactive

SMILES | IC50 (microRNA 21 [1]) | inhibition (microRNA 21 [5]) | IC50 ([2]; read-out: IC50) | other results
CN1CCN(c2ccc3[nH]c(-c4ccc5[nH]c(-c6ccc(O)cc6)nc5c4)nc3c2)CC1 | – | inactive | – | inhibition [6]: inactive
Cc1c2c(c(O)c3c(O)cccc13)C(=O)[C@]1(O)C(=O)C(C(N)=O)=C(O)[C@@H](N(C)C)[C@@H]1C2 | – | 40 to 100% | – | –
